Measurements as given in ChEMBL document CHEMBL4325878, “SAR of a new antischistosomal urea carboxylic acid” (Bioorg Med Chem Lett, 2018).
≈ marks a conversion by molar mass, not a printed value. Calls of active or inactive are those of the source. No cut-off for these calls is given here.

Experiments:
[1] = Kinetic solubility of compound in 0.01 M HCL at 10 mg/ml at pH 2 by nephelometry; format: physicochemical; conditions: read-out: Kinetic_solubility
Summary of the method: (§1)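 DMSO solutions of compound spiked into pH 6.5 phosphate buffer or 0.01 M HCl (approx. pH 2.0); nephelometry read-out, reported as a solubility concentration range.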

[2] = Kinetic solubility of compound in pH 6.5 phosphate buffer at 10 mg/ml by nephelometry; format: physicochemical; conditions: read-out: Kinetic_solubility; summary of the method: as §1
[3] = Intrinsic clearance in human liver microsomes assessed per mg protein after 60 mins in presence of NADPH; format: ADME, Microsome; conditions: 1 h
Summary of the method: (§2)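 In vitro intrinsic clearance determined in human and in mouse liver microsomes. Control incubations run without NADPH co-factor; parameters were not derived where compound was lost in those co-factor-free controls.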

[4] = Intrinsic clearance in mouse liver microsomes assessed per mg protein after 60 mins in presence of NADPH; format: ADME, Microsome; conditions: 1 h; summary of the method: as §2
[5] = system: Schistosoma mansoni; assay: Antischistosomal activity against newly transformed Schistosoma mansoni cercariae at 10 uM after 72 hrs by microscopic analysis; format: functional, organism-based
Summary of the method: (§3)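 Newly transformed schistosomula and cultured adult S. mansoni were exposed in vitro to compound at 10 μM.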

[6] = system: Schistosoma mansoni; assay: Antischistosomal activity against adult stage of Schistosoma mansoni cercariae at 10 uM after 72 hrs by microscopic analysis; format: functional, organism-based; summary of the method: as §3
[7] = system: L6; assay: Cytotoxicity against rat L6 cells up to 200 uM; format: cell-based
Summary of the method: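 Growth inhibition of rat L6 myoblasts was used as the host-cell cytotoxicity measure, testing compound at concentrations up to 200 μM.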

[8] = system: Schistosoma mansoni; assay: Antischistosomal activity against Schistosoma mansoni cercariae infected in NMRI mouse assessed as worm burden reduction at 100 mg/kg, po administered as single dose on day 49 of post infection and measured on day 21 of post treatment relative to control; format: functional; set-up: scale not given: the % may be the effect or the level left
Summary of the method: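 Single 100 mg/kg oral dose given to S. mansoni-infected mice; in vivo activity read as worm burden reduction versus an untreated control group, with statistical comparison to control.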

[9] = system: Schistosoma mansoni; assay: Antischistosomal activity against adult stage of Schistosoma mansoni cercariae after 72 hrs by microscopic analysis; format: functional
[10] = system: Schistosoma mansoni; assay: Antischistosomal activity against adult stage of Schistosoma mansoni infected in NMRI nude mouse administered as single oral dose on day 49 of post infection; format: functional; conditions: 1176 h

SMILES	solubility kinetic [1] [µg/mL]	solubility kinetic [2] [µg/mL]	microsomal intrinsic clearance [3] [µL/min]	microsomal intrinsic clearance [4] [µL/min]	Activity [5]	Activity [6]	Activity [7]	Activity [8] [%]	LC50 [9] [nM]	ED50 [10] [mg/kg]
O=C(C1CCCCC1)N1CC(=O)N2CCc3ccccc3C2C1 (stereo not given) [PRAZIQUANTEL]								15	77	
O=C(O)CNC(=O)Nc1ccc(F)c(C(F)(F)F)c1	> 100	> 100	< 7	< 7	inactive	inactive	Non-Toxic	49		
CC1(C)NC(=O)N(c2ccc(F)c(C(F)(F)F)c2)C1=O										172
CC(C)(NC(=O)Nc1ccccc1)C(=O)O	> 100	50 to 100 (≈ 225 to 450 µM)	< 7	< 7	inactive	inactive	Non-Toxic	20		
CCOC(=O)C(C)(C)NC(=O)Nc1ccc(F)c(C(F)(F)F)c1	3.1 to 6.3 (≈ 9.22 to 18.7 µM)	3.1 to 6.3 (≈ 9.22 to 18.7 µM)			inactive	inactive	Non-Toxic	70		
O=C(Nc1ccc(F)c(C(F)(F)F)c1)NC1(C(=O)O)CC1	> 100	> 100	< 7	< 7	inactive	inactive	Non-Toxic	4		

The next lines start with results.

solubility kinetic [1] [µg/mL]	solubility kinetic [2] [µg/mL]	microsomal intrinsic clearance [3] [µL/min]	microsomal intrinsic clearance [4] [µL/min]	SMILES	Activity [5]	Activity [6]	Activity [7]	Activity [8] [%]	LC50 [9] [nM]	ED50 [10] [mg/kg]
50 to 100 (≈ 156 to 312 µM)	> 100	< 7	< 7	CC(C)(C(=O)O)N1Cc2cc(F)c(C(F)(F)F)cc2NC1=O	inactive	inactive	Non-Toxic	0		
25 to 50 (≈ 81.1 to 162 µM)	> 100	< 7	< 7	CC(C)(NC(=O)Nc1ccc(F)c(C(F)(F)F)c1)C(=O)O	inactive	inactive				
> 100	> 100	< 7	< 7	CC(C)(C(=O)O)N1CCCN(c2ccc(F)c(C(F)(F)F)c2)C1=O	inactive	inactive	Non-Toxic	14		
50 to 100 (≈ 163 to 327 µM)	> 100	< 7	< 7	CC(C)(C(=O)O)n1c(=O)[nH]c2cc(C(F)(F)F)c(F)cc21	inactive	inactive	Non-Toxic	0		
25 to 50 (≈ 81.4 to 163 µM)	25 to 50 (≈ 81.4 to 163 µM)	< 7	< 7	CC(C)(CC(=O)Nc1ccc(F)c(C(F)(F)F)c1)C(=O)O	inactive	inactive	Non-Toxic	42		
50 to 100 (≈ 156 to 312 µM)	> 100	7	< 7	O=C(Nc1ccc(F)c(C(F)(F)F)c1)NC1(C(=O)O)CCC1	inactive	inactive	Non-Toxic	21		
50 to 100 (≈ 163 to 325 µM)	50 to 100 (≈ 163 to 325 µM)	19	18	CC(C)(NC(=O)Nc1ccc(F)c(C(F)(F)F)c1)C(N)=O	inactive	inactive	Non-Toxic	38		
50 to 100 (≈ 163 to 325 µM)	25 to 50 (≈ 81.4 to 163 µM)	< 7	< 7	CC(C)(NC(=O)Cc1ccc(F)c(C(F)(F)F)c1)C(=O)O	inactive	inactive	Non-Toxic	0		
